Reference: ChEMBL document CHEMBL1149345, “Pyrrolo[1,2-b][1,2,5]benzothiadiazepines (PBTDs): A new class of agents with high apoptotic activity in chronic myelogenous leukemia K562 cells and in cells from patients at onset and who were imatinib-resistant” (2006)
Active and inactive are the calls of the source. The rule behind the calls is not given here.

Assays:
K562 [1] = assay: Apoptotic activity against human K562 cell line at 10 uM after 48 hrs; assay type: functional
Method in brief: (§1)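 K562 cells exposed at 10 µM for 8, 16, 24 and 48 h, run alongside imatinib reference and untreated control cells. Result is % apoptosis as mean ± SD of triplicate experiments. Morphology (chromatin condensation, micronuclei, vacuolization) checked by electron microscopy.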

K562 [2] = assay: Apoptotic activity against human K562 cell line at 10 uM after 16 hrs; assay type: functional; method in brief: as §1
K562 [3] = assay: Apoptotic activity against human K562 cell line at 10 uM after 24 hrs; assay type: functional; method in brief: as §1
K562 [4] = assay: Apoptotic activity against human K562 cell line at 10 uM after 8 hrs; assay type: functional; method in brief: as §1
Homo sapiens [5] = species on record: Homo sapiens; assay: Apoptotic activity against peripheral blood cells of imatinib-resistant CML affected human (38-70 yrs) at blast crisis phase at 10 uM after 48 hrs; assay type: functional
Method in brief: (§2)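 Peripheral blood cells taken from 2 CML patients in blast crisis that evolved under imatinib treatment. Cells cultured in vitro and exposed at 10 µM for 24 and 48 h. Apoptosis scored as % by DNA fragmentation assay.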

K562 [6] = assay: Decrease in procaspase 9 expression in human K562 cells by Western blot; assay type: functional, cell-based
Method in brief: (§3)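 Lysates of treated K562 cells taken after 24 h. Procaspase-8 and procaspase-9 immunoreactive bands assessed by Western blot.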

Homo sapiens [7] = species on record: Homo sapiens; assay: Apoptotic activity against peripheral blood cells of CML affected human (27-83 yrs) at onset phase at 10 uM after 48 hrs; assay type: functional
Method in brief: (§4)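 Bone marrow or peripheral blood cells harvested from 12 consecutive CML patients at onset. Cells cultured in vitro and treated at 10 µM for 24 and 48 h. Read-out by DNA fragmentation assay as % apoptosis.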

K562 [8] = assay: Decrease in procaspase 8 expression in human K562 cells by Western blot; assay type: functional, cell-based; method in brief: as §3
Homo sapiens [9] = species on record: Homo sapiens; assay: Apoptotic activity against peripheral blood cells of CML affected human (27-83 yrs) at onset phase at 10 uM after 24 hrs; assay type: functional; method in brief: as §4
K562 [10] = assay: BCR-ABL inactivation-independent inhibition of […]-induced apoptosis in human K562 cell at 10 uM by Western blot; assay type: functional, cell-based
Homo sapiens [11] = species on record: Homo sapiens; assay: Apoptotic activity against peripheral blood cells of imatinib-resistant CML affected human (38-70 yrs) at blast crisis phase at 10 uM after 24 hrs; assay type: functional; method in brief: as §2

Compound | Activity (K562 [1]) | Activity (K562 [2]) | Activity (K562 [3]) | Activity (K562 [4]) | Activity (Homo sapiens [5]) | Activity (K562 [6]) | Activity (Homo sapiens [7]) | Activity (K562 [8]) | Activity (Homo sapiens [9]) | Activity (K562 [10]) | Activity (Homo sapiens [11])
Cc1ccc(NC(=O)c2ccc(CN3CCN(C)CC3)cc2)cc1Nc1nccc(-c2cccnc2)n1 [IMATINIB] | 71.2% | 70% | 71% | 66.7% | – | – | – | – | – | – | –
O=S1(=O)c2ccccc2NC(CO)c2cccn21 (racemic) | 23% | 19.3% | 19.6% | 5.3% | – | – | – | – | – | – | –
CCOC(=O)C1Nc2ccccc2S(=O)(=O)n2cccc21 (racemic) | 89.7% | 61.3% | 76.3% | 34% | 60% | inactive | 70% | Active | 50% | Active | 40%
CCOC(=O)C1c2cccn2S(=O)(=O)c2ccccc2N1C(=O)c1cccc2ccccc12 (racemic) | 87.6% | 66% | 77% | 43.7% | – | – | – | – | – | – | –
CCOC(=O)CC1c2cccn2S(=O)(=O)c2ccccc2N1C(=O)c1ccc(C)cc1 (racemic) | 87.6% | 67.6% | 74.3% | 45% | – | – | – | – | – | – | –
CCOC(=O)[C@H]1Nc2ccccc2S(=O)(=O)n2cccc21 | 86.2% | 53.8% | 69% | 26.6% | – | – | – | – | – | – | –
CCOC(=O)[C@H]1c2cccn2S(=O)(=O)c2ccccc2N1C(=O)c1ccc(C)cc1 | 81.8% | 57.8% | 67.6% | 33.1% | – | – | – | – | – | – | –
CCOC(=O)C1c2cccn2S(=O)(=O)c2ccccc2N1C(=O)c1ccc(C)cc1 (racemic) | 91.7% | 67.6% | 79.6% | 45.6% | 78% | – | 78% | inactive | 55% | Active | 55%
CCOC(=O)[C@@H]1Nc2ccccc2S(=O)(=O)n2cccc21 | 80.3% | 48.4% | 63.2% | 20.5% | – | – | – | – | – | – | –
CCOC(=O)CC1c2cccn2S(=O)(=O)c2ccccc2N1C(=O)c1ccccc1 (racemic) | 92.3% | 68% | 79.5% | 45.3% | – | – | – | – | – | – | –
CCOC(=O)CC1c2cccn2S(=O)(=O)c2ccccc2N1C(=O)c1ccc(Cl)cc1 (racemic) | 90% | 65.5% | 78% | 43% | – | – | – | – | – | – | –
CCOC(=O)CC1Nc2ccccc2S(=O)(=O)n2cccc21 (racemic) | 88.3% | 53% | 72% | 29.3% | – | – | – | – | – | – | –
CCOC(=O)CC1c2cccn2S(=O)(=O)c2ccccc2N1C(=O)c1ccc(F)cc1 (racemic) | 90.7% | 66.3% | 79% | 44.6% | – | – | – | – | – | – | –
CCOC(=O)C1c2cccn2S(=O)(=O)c2ccccc2N1C(=O)c1ccc(F)cc1 (racemic) | 92% | 67.6% | 81% | 45.3% | – | – | – | – | – | – | –
CCOC(=O)[C@@H]1c2cccn2S(=O)(=O)c2ccccc2N1C(=O)c1ccc(C)cc1 | 86.2% | 63% | 71.6% | 38% | – | – | – | – | – | – | –
CCOC(=O)C1c2cccn2S(=O)(=O)c2ccccc2N1C(=O)c1ccc(Cl)cc1 (racemic) | 91.7% | 67% | 79.7% | 44.3% | – | – | – | – | – | – | –
O=C(O)CC1Nc2ccccc2S(=O)(=O)n2cccc21 (racemic) | 6.1% | 5.5% | 6.4% | 4.5% | – | – | – | – | – | – | –
O=C(O)C1Nc2ccccc2S(=O)(=O)n2cccc21 (racemic) | 6.2% | 5.7% | 6.8% | 4.8% | – | – | – | – | – | – | –
CCOC(=O)CC1c2cccn2S(=O)(=O)c2ccccc2N1C(=O)c1cccc2ccccc12 (racemic) | 92.6% | 69% | 80% | 47% | – | – | – | – | – | – | –
CCOC(=O)C1c2cccn2S(=O)(=O)c2ccccc2N1C(=O)c1ccccc1 (racemic) | 89.6% | 66.6% | 80% | 45% | – | – | – | – | – | – | –
